Experimental data of several laboratories.
Each line is one published result; the experiments were not run side by side.
ABL1: Tyrosine-protein kinase ABL1 (ABL1, Homo sapiens, UniProt P00519)

SMILES	target	observed	mode	technique	concentration	endpoint	result
O=C(Nc1cccnn1)N1CCN([C@@H]2CCOc3cc(C(F)(F)F)ccc32)CC1	ABL1	enzyme activity	inhibitor		20 µM	inhibition	-3%
Cn1cncc1[C@](O)(COc1ccc(C#N)cc1-c1ccc(OC(F)(F)F)cc1)c1ccc(C#N)cc1	Tyrosine-protein kinase ABL1, phosphorylated (ABL1, Homo sapiens, UniProt P00519)	cell-free assay		competition with immobilised ligand	1 µM	remaining binding	100%
Cc1nn(C)cc1-c1nc2c(N3CCN(Cc4ccc(Cl)cc4)CC3)c(Cl)cnc2[nH]1	Tyrosine-protein kinase ABL1, phosphorylated (ABL1, Homo sapiens, UniProt P00519, Q252H)	binding		competition with immobilised ligand	1 µM	remaining binding	84%
N#CC1(c2ccccn2)CCN(Cc2cc(C(=O)O)c(=O)n3ccccc23)CC1	Tyrosine-protein kinase ABL1, phosphorylated (ABL1, Homo sapiens, UniProt P00519, F317L)	cell-free assay		competition with immobilised ligand	1 µM	remaining binding	84%
C#Cc1n[nH]c2c(-c3cn([C@@H](C)c4ccccc4)c(=O)[nH]c3=O)cc(F)cc12	ABL1	enzyme activity	inhibitor		0.1 µM	inhibition	-2.2%
Cn1cc(-c2cc(F)cc(N3CCn4c(cc5c4CCCC5)C3=O)c2CO)cc(Nc2ccc(N3CCN(C4COC4)CC3)cn2)c1=O	ABL1	enzyme activity	inhibitor		0.1 µM	inhibition	-1%
Nc1ncc(-c2nc(N3CCOCC3)nc(N3CCOCC3)n2)c(C(F)F)n1	Tyrosine-protein kinase ABL1, non-phosphorylated (ABL1, Homo sapiens, UniProt P00519, F317I)	binding		competition with immobilised ligand	10 µM	remaining binding	84%
C#Cc1n[nH]c2c(-c3cn(C(C)c4ccccn4)c(=O)[nH]c3=O)cc(F)cc12 (stereo not drawn)	ABL1	enzyme activity	inhibitor		1 µM	inhibition	-8.5%
CC(C)(C)c1cc(C=C(C#N)C#N)cc(Br)c1O	ABL1	enzyme activity	inhibitor		0.5 µM	remaining activity	59.8%
